In ChEMBL document CHEMBL4261590, “Design, synthesis, and evaluation of chalcone analogues incorporate α,β-Unsaturated ketone functionality as anti-lung cancer agents via evoking ROS to induce pyroptosis” (Eur J Med Chem, 2018):
Calls of active or inactive are those of the source. The calls are words filed in the database; no cut-off is given here.

Columns and labels:
[1] = test system: NCI-H460; experiment: Antiproliferative activity against human NCI-H460 cells at 5 uM after 72 hrs by MTT assay; assay type: functional, cell-based
How it was run: (§1)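 Single-concentration screen at 5 μM. Cells seeded at 3000 per well, cultured overnight, treated 72 h. MTT (5 mg/mL stock) added for 4 h, formazan dissolved in DMSO, absorbance at 490 nm. Growth inhibition rate = [1 − A treated/A control]×100%.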

[2] = test system: A549; experiment: Antiproliferative activity against human A549 cells at 5 uM after 72 hrs by MTT assay; assay type: functional, cell-based; how it was run: as §1
[3] = test system: NCI-H1975; experiment: Antiproliferative activity against human NCI-H1975 cells at 5 uM after 72 hrs by MTT assay; assay type: functional, cell-based; how it was run: as §1
[4] = test system: NCI-H460; experiment: Antiproliferative activity against human NCI-H460 cells after 72 hrs by MTT assay; assay type: functional, cell-based; details: NCI-H460, 72 h
How it was run: (§2)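 Cells seeded at 3000 per well, cultured overnight, then exposed to compounds for 72 h at 37 °C, 5% CO2. MTT (5 mg/mL stock) added for 4 h, formazan dissolved in DMSO, absorbance read at 490 nm. Inhibition calculated as [1 − A treated/A control]×100%, and IC50 derived from the inhibition data. Mean ± SEM of three independent experiments.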

[5] = test system: A549; experiment: Antiproliferative activity against human A549 cells after 72 hrs by MTT assay; assay type: functional, cell-based; details: A549, 72 h; how it was run: as §2
[6] = test system: NCI-H1975; experiment: Antiproliferative activity against human NCI-H1975 cells after 72 hrs by MTT assay; assay type: functional, cell-based; details: NCI-H1975, 72 h; how it was run: as §2
[7] = test system: NCI-H460; experiment: Inhibition of colony formation in human NCI-H460 cells after 12 hrs by crystal violet staining-based assay; assay type: functional, cell-based
How it was run: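 Cells seeded at 1000 per well and grown overnight. Exposed to compounds at 1.25, 2.5 and 5 μM for 12 h, then switched to normal medium for about 8 days. Colonies stained with crystal violet and photographed.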

[8] = test system: NCI-H460; experiment: Antiproliferative activity against human NCI-H460 cells at 5 uM after 12 to 72 hrs by MTT assay; assay type: functional, cell-based; details: TDE = time-dependent effect
How it was run: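 Time course at 5 μM, with exposures of 12, 24, 48 and 72 h. Cells seeded at 3000 per well after overnight attachment. Viability read by MTT (5 mg/mL stock, 4 h), formazan dissolved in DMSO, absorbance at 490 nm.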

[9] = (§3) Acute toxicity in BALB/c mouse assessed as mortality at 500 mg/kg, ip administered as single dose on day 1 measured during 14 days; assay type: organism-based; details: BALB/c, in vivo
How it was run: (§4)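 Male wild-type BALB/c mice (26-33 g), randomised into groups of n=6 (vehicle, reference agent, test). Single intraperitoneal injection at 500 mg/kg on the first day only. Housed on a 12 h light-dark cycle at 25 °C with free water and diet. Deaths recorded over 14 days, then all animals euthanised.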

[10] = test system: NCI-H460; experiment: Induction of intracellular ROS accumulation in human NCI-H460 cells at 10 uM after 3 to 24 hrs by DCFH-DA staining-based flow cytometric analysis; assay type: functional, cell-based
How it was run: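 Cells plated at 300,000/well for 24 h, then treated at 10 μM for 3, 6, 12 and 24 h. Switched to serum-free medium and loaded with DCFH-DA (10 μM) for 30 min at 37 °C in the dark. Cells collected and analysed by flow cytometry.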

[11] = test system: NCI-H460; experiment: Induction of intracellular ROS accumulation in human NCI-H460 cells pre-treated with 5 mM NAC for 1 hr followed by compound addition at 10 uM for 3 hrs by DCFH-DA staining-based flow cytometric analysis; assay type: functional, cell-based
How it was run: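 Cells plated at 300,000/well for 24 h, pretreated with 5 mM NAC for 1 h, then given compound at 10 μM for 3 h. Loaded with DCFH-DA (10 μM) for 30 min at 37 °C in the dark in serum-free medium. Read by flow cytometry.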

[12] = test system: NCI-H460; experiment: Antiproliferative activity against human NCI-H460 cells assessed as reduction in cell viability preincubated with 5 mM NAC for 1 hr followed by compound addition at 5 uM after 48 hrs by MTT assay; assay type: functional, cell-based
How it was run: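 Cells pre-incubated with 5 mM NAC for 1 h, then exposed to compound at 5 μM for 48 h. Viability read by MTT at 490 nm after formazan solubilisation in DMSO. Groups compared against compound-only and NAC-only treatments.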

[13] = test system: NCI-H460; experiment: Inhibition of colony formation in human NCI-H460 cells preincubated with 5 mM NAC for 1 hr followed by compound addition at 5 uM after 12 hrs by crystal violet staining-based assay; assay type: functional, cell-based
How it was run: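 Cells pre-incubated with 5 mM NAC for 1 h, then exposed to compound at 5 μM for 12 h. Medium replaced with fresh medium and colonies grown about 8 days. Colonies stained with crystal violet and imaged.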

[14] = test system: NCI-H460; experiment: Induction of pyroptosis in human NCI-H460 cells at 20 uM assessed as loss of osmotic potential at 20 uM after 19 to 24 hrs by bright field microscopic analysis; assay type: functional, cell-based
How it was run: (§5)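 Cells plated at 300,000/well 24 h before stimulation, then exposed to compound at 20 μM for 19 and 24 h. Cisplatin (20 μg/mL, 24 h) run alongside, with DMSO-treated cells as control. Morphology recorded by static bright-field microscopy.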

[15] = test system: NCI-H460; experiment: Induction of pyroptosis in human NCI-H460 cells assessed as cytoplasmic swelling at 20 uM after 19 to 24 hrs by bright field microscopic analysis; assay type: functional, cell-based; how it was run: as §5
[16] = test system: NCI-H460; experiment: Induction of pyroptosis in human NCI-H460 cells assessed as release of cellular content at 20 uM after 19 to 24 hrs by bright field microscopic analysis; assay type: functional, cell-based; how it was run: as §5
[17] = test system: NCI-H460; experiment: Induction of pyroptosis in human NCI-H460 cells assessed as reduction in pro-caspase-3 protein expression at 5 uM by Western blot analysis; assay type: functional, cell-based; details: TDE = time-dependent effect
[18] = test system: NCI-H460; experiment: Induction of pyroptosis in human NCI-H460 cells pretreated with 20 mM NAC for 4 hrs followed by compound addition assessed as at 20 uM after 24 hrs by bright field microscopic analysis; assay type: functional, cell-based
How it was run: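 Cells plated at 300,000/well, pretreated with NAC (20 mM) for 4 h, then given compound at 20 μM for 24 h. Pyroptotic morphology recorded by bright-field microscopic imaging, with DMSO-treated cells as control.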

[19] = test system: Mus musculus; experiment: as §3; assay type: organism-based; details: in vivo, 336 h; how it was run: as §4

Compound: C=CC(=O)Nc1ccc(C(=O)/C=C/c2ccc(Cl)c(Cl)c2)cc1
- Activity [1]: Active
- Activity [2]: inactive
- Activity [3]: Active

Compound: C=CC(=O)Nc1ccc(C(=O)/C=C/c2cc(OC)c(OC)c(OC)c2)cc1
- IC50 [4]: 2 µM
- IC50 [5]: 4 µM
- IC50 [6]: 5.4 µM
- Activity [1]: Active
- Activity [3]: Active
- inhibition [7]: Dose-dependent effect
- Activity [8]: Tde

Compound: C=CC(=O)Nc1ccc(C(=O)/C=C/c2ccc(OC)cc2)cc1
- Activity [1]: Active
- Activity [2]: inactive
- Activity [3]: Active

Compound: C=CC(=O)Nc1ccc(C(=O)/C=C/c2c(F)cccc2F)cc1
- Activity [1]: Active
- Activity [3]: Active

Compound: C=CC(=O)Nc1ccc(C(=O)/C=C/c2cccc(F)c2)cc1
- Activity [1]: Active
- Activity [3]: Active

Compound: C=CC(=O)Nc1ccc(C(=O)/C=C/c2ccccc2)cc1
- Activity [1]: Active
- Activity [3]: Active

Compound: C=CC(=O)Nc1ccc(C(=O)/C=C/c2cccc(Cl)c2Cl)cc1
- Activity [1]: Active
- Activity [3]: Active

Compound: Nc1ccc(C(=O)/C=C/c2ccccc2Cl)cc1
- Activity [1]: Active
- Activity [2]: Active
- Activity [3]: Active

Compound: C=CC(=O)Nc1ccc(C(=O)/C=C/c2cccc(OC)c2OC)cc1
- Activity [1]: Active
- Activity [3]: Active

Compound: O=C1/C(=C/c2ccccc2F)CNC/C1=C\c1ccccc1F
- mortality at 336 h [9]: 33.3%

Compound: C=CC(=O)Nc1ccc(C(=O)/C=C/c2ccc(Cl)cc2Cl)cc1
- Activity [1]: Active
- Activity [3]: Active

Compound: C=CC(=O)Nc1ccc(C(=O)/C=C/c2ccc(F)c(F)c2)cc1
- Activity [1]: Active
- Activity [2]: inactive
- Activity [3]: Active

Compound: C=CC(=O)Nc1ccc(C(C)=O)cc1
- Activity [1]: Active
- Activity [2]: Active
- Activity [3]: Active

Compound: COc1cc(O)c(CC=C(C)C)c(O)c1C(=O)/C=C/c1ccc(O)cc1 [XANTHOHUMOL]
- IC50 [4]: 7.5 µM
- IC50 [5]: 11.9 µM
- IC50 [6]: 13 µM

Compound: C=CC(=O)Nc1ccc(C(=O)/C=C/c2ccc(Cl)cc2)cc1
- Activity [1]: Active
- Activity [2]: inactive
- Activity [3]: Active

Compound: C=CC(=O)Nc1ccc(C(=O)/C=C/c2ccccc2Br)cc1
- IC50 [4]: 2.2 µM
- IC50 [5]: 4.4 µM
- IC50 [6]: 5.2 µM
- Activity [1]: Active
- Activity [3]: Active
- inhibition [7]: Dose-dependent effect
- Activity [8]: Tde

Compound: C=CC(=O)Nc1ccc(C(=O)/C=C/c2ccccc2F)cc1
- Activity [1]: Active
- Activity [3]: Active

Compound: C=CC(=O)Nc1ccc(C(=O)/C=C/c2ccccc2Cl)cc1
- IC50 [4]: 2.3 µM
- IC50 [5]: 3.2 µM
- IC50 [6]: 5.7 µM
- Activity [1]: Active
- Activity [2]: Active
- Activity [3]: Active
- inhibition [7]: Dose-dependent effect
- Activity [10]: Active
- Activity [11]: inactive
- Activity [12]: inactive
- inhibition [13]: inactive
- Activity [14]: Active
- Activity [15]: Active
- Activity [16]: Active
- Activity [17]: Tde
- Activity [18]: inactive
- Activity [19]: Non-Toxic
- Activity [8]: Tde

Compound: C=CC(=O)Nc1ccc(C(=O)/C=C/c2ccc(OC)c(OC)c2)cc1
- Activity [1]: Active
- Activity [2]: inactive
- Activity [3]: Active

Compound: C=CC(=O)Nc1ccc(C(=O)/C=C/c2cc(OC)ccc2OC)cc1
- Activity [1]: Active
- Activity [3]: Active

Compound: C=CC(=O)Nc1ccc(C(=O)/C=C/c2ccccc2C(F)(F)F)cc1
- Activity [1]: Active
- Activity [2]: Active
- Activity [3]: Active

Compound: C=CC(=O)Nc1ccc(C(=O)/C=C/c2ccc(N(C)C)cc2)cc1
- Activity [1]: Active
- Activity [2]: inactive
- Activity [3]: Active

Compound: C=CC(=O)Nc1ccc(C(=O)/C=C/c2cc(OC)ccc2F)cc1
- Activity [1]: Active
- Activity [3]: Active
